ERAP1 inh = blocks human ERAP1 aminopeptidase activity. Q9NZ08. recombinant ERAP1, Leu-AMC fluorescence, 60 min. inhibition, % at 10.7 µM. 340,000 tested, 0.15% active. AID 652197;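 active = mean replicate inhibition of at least 30%, or all replicates individually reaching that 30% level; inactive = mean below 30% and not every replicate reaching it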;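 note: 0% = neutral control wells and 100% = L-leucinethiol positive control wells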
Target sequence (Q9NZ08 whole entry, looked up): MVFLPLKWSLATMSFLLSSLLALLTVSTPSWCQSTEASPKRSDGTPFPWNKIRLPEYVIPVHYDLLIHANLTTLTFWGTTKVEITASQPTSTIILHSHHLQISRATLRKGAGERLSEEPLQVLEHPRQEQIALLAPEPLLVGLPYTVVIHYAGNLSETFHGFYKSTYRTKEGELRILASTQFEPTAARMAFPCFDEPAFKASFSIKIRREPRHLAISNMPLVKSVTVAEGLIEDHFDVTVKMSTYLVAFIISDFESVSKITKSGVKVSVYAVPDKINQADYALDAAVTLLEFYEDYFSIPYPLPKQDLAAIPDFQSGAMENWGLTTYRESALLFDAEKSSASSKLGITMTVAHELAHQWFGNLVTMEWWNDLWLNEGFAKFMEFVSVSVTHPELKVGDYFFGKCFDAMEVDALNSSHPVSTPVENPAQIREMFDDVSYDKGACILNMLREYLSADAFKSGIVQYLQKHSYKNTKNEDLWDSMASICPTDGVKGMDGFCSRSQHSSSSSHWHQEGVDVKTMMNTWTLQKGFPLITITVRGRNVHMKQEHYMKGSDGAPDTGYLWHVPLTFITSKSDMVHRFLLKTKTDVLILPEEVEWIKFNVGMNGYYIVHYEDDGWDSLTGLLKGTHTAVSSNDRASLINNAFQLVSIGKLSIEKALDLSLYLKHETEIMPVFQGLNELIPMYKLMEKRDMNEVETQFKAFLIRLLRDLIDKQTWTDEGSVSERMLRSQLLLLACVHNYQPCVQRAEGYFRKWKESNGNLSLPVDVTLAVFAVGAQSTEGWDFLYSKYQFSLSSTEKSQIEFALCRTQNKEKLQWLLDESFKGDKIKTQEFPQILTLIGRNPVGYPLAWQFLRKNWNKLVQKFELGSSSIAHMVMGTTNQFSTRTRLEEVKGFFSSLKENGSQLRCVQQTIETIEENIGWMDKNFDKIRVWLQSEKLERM
SIRT5 inh = sirtuin-5 (human) deacylase inhibition | Q9NXA8 | inhibition, % at 15 µM | Purified SirT5, succinyl-peptide AMC, trypsin-coupled fluorescence | 330,000 tested, 1.1% active; in the data active = inhibition above about 15%; inconclusive = no clear call, values can overlap the other calls
E-sel inducer = induces E-selectin expression in human endothelial cells. activation, % at 7.58 µM. HUVEC E-selectin immunofluorescence imaging; normalized: neutral wells 0, TNF-alpha wells 100. 260,000 tested, 0.37% active. AID 686992;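 active = mean E-selectin-positive cell signal at least 10% of the positive control, reached in at least 60% of replicates, without over 20% cell loss; inconclusive = no rule given, readout overlaps actives, possibly toxicity-flagged; inactive = the rest, including those meeting only one limit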
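material = human umbilical vein endothelial cells (HUVEC), E-selectin induction | quantity = 3,000 cells/well | medium = EGM-2 growth medium on 0.1% gelatin-coated wells | technique = immunofluorescence imaging | read-out basis = % PE-positive cells | control set = TNF-alpha positive control, DMSO neutral control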
DENV2 CPE = protects cells from dengue virus 2 cytopathic effect; DENV2-infected cells, cytopathic effect rescue, plate reader; CPE inhibition, % at 9.99 µM; 350,000 tested, 1.7% active; in the data active = CPE inhibition above about 20%, passing the limit was not always enough; inconclusive = no clear call, values can overlap the other calls; tested in BHK-21 cells;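 note: 0% = median of neutral control wells and 100% = median of positive control wells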
PglD DTNB = inhibitors of Campylobacter jejuni PglD acetyltransferase; 360,000 tested, 0.098% active; purified PglD enzyme, DTNB colorimetric CoA detection; inhibition, % at 12.5 µM; in the data active = inhibition above about 16%, passing the limit was not always enough; inconclusive = no clear call, values can overlap the other calls
Starred values were filed as active, the others as inactive; ? = inconclusive; . = no result shown; ! = not confirmed by another sample. Rows were chosen to be rich in hits. Some 2.5% of all compounds tested hit in one or more screens of this group.

SMILES | ERAP1 inh | SIRT5 inh | E-sel inducer | DENV2 CPE | PglD DTNB
C[C@H](CO)N1C[C@H](C)[C@H](CN(C)C(=O)CCCN(C)C)OCCCC[C@H](C)Oc2ccc(NC(=O)Nc3ccc(F)cc3)cc2C1=O | 11 | -5 | 1 | -9 | -2
COc1ccc(NC(=O)Nc2ccc3c(c2)C(=O)N([C@H](C)CO)C[C@@H](C)[C@@H](CN(C)C(=O)C2CCCCC2)OCCCC[C@H](C)O3)cc1 | 0 | 17*! | 2 | 46*! | 6
COc1ccc(OC(=O)/C=C/c2ccc([N+](=O)[O-])cc2)cc1 | 1 | 2 | 0 | 13 | 6
COc1ccc(S(=O)(=O)Nc2ccc3c(c2)C(=O)N([C@H](C)CO)C[C@H](C)[C@@H](CN(C)C(=O)Nc2c(C)noc2C)OCCCC[C@@H](C)O3)cc1 | 0 | -2 | 0 | 41* | 32
CCC(=O)Nc1ccc2c(c1)C(=O)N(C)[C@H]1CC[C@@H](CC(=O)N[C@H](C)c3ccccc3)O[C@H]1CO2 | -1 | -4 | 0 | 0 | 3
C[C@@H]1CN([C@@H](C)CO)C(=O)c2cc(NS(=O)(=O)c3ccc(Cl)cc3)ccc2O[C@@H](C)CCCCO[C@@H]1CN(C)Cc1ccc(C(F)(F)F)cc1 | 3 | 18* | 0 | 8 | 3
CN1C[C@@H]2[C@H](c3ccccc31)[C@@H](CO)N2Cc1ccccc1 | -2 | -2 | 0 | 44* | 4
Cc1cccc(C(C)n2nnc3ccccc32)c1O (stereo unspecified) | 0 | . | 0 | -13 | -5
CCS(=O)(=O)N1CC2(CN(Cc3ccccc3F)[C@@H](CO)c3[nH]c4cc(OC)ccc4c32)C1 | -1 | 3 | 0 | 20* | .
COc1cc2c(c(OC)c1OC)[C@@]1(c3ccccc3)CCCC[C@H]1[C@@H]2NC(=O)C(F)(F)F | 3 | 3 | 3 | 24* | .
CCOc1cccc(CN2CCCC(N3CCc4ccccc4C3)C2)c1O (stereo unspecified) | -2 | -2 | 0 | -3 | -3
CCOC(=O)C1=C(C)N=c2s/c(=C\c3ccc(OCC(=O)O)cc3)c(=O)n2C1c1ccc(OC(C)C)cc1 (stereo unspecified) | . | . | 0 | . | 6
CC1CCCC(C)N1CCCNC(=O)c1cc2c(s1)-c1ccccc1OC2 (stereo unspecified) | 32* | -105 | . | -6 | -1
O=C(Nc1ccccc1)N1C[C@H]2[C@@H](c3ccccc31)[C@H](CO)N2C(=O)c1ccccn1 | 2 | 1 | 0 | 1 | 2
CC(O)(c1cccc(F)c1)c1nc(/C=C/c2ccccc2)cs1 (stereo unspecified) | 1 | . | -1 | 22* | 2
O=C(O)Cc1ccc(NC(=O)c2ccc(NC(=O)C3CC3)cc2)cc1 | -8 | -2 | -1 | 82* | 4
CCOC(=O)c1c(/N=C/C2C(=O)CCCC2=O)sc2c1CCCC2 | -4 | -3 | . | 4 | .
O=C(NN1C(=O)/C(=C/C=C/c2ccco2)SC1=S)c1ccncc1 | 4 | 43* | . | -3 | -10
C[C@H](CO)N1C[C@H](C)[C@H](CN(C)CC2CC2)Oc2ccc(NS(=O)(=O)c3ccc(Cl)cc3)cc2C1=O | -1 | -3 | 0 | -11 | 0
CO[C@H]1CN(C)C(=O)c2cc(NC(=O)c3cnccn3)ccc2OC[C@@H](C)NC[C@@H]1C | 0 | -5 | 0 | 6 | 6
COc1ccc(CC(N)c2csc(NC(=O)c3ccc(OC)cc3)n2)cc1 (stereo unspecified) | 1 | -1 | 0 | 37* | 1
COCCOC(=O)c1c(C)oc2ccc(NS(=O)(=O)c3ccccc3)cc12 | -3 | 1 | . | . | 1
Cc1csc(/C(=N/OC(=O)c2ccco2)C(N)=O)n1 | 0 | 4 | . | 35* | 1
C=CC(=O)NC1CCCCN(CCC)C1=O (stereo unspecified) | -3 | . | 0 | 18 | .
Cc1ccc(S(=O)(=O)Nc2ccc3c(c2)CC(=O)N([C@@H](C)CO)C[C@H](C)[C@H](CN(C)Cc2ccc(Oc4ccccc4)cc2)O3)cc1 | -2 | 1 | 0 | 69* | -2
SMILES | ERAP1 inh | SIRT5 inh | E-sel inducer | DENV2 CPE | PglD DTNB
COc1ccc2c3c([nH]c2c1)[C@H](CO)N(C(=O)C1CCOCC1)CC31CCN(C)CC1 | 3 | . | 0 | 9 | .
C[C@@H]1CN([C@@H](C)CO)C(=O)Cc2cc(NC(=O)Nc3ccc(F)cc3)ccc2O[C@H]1CN(C)C(=O)Nc1ccc(C(F)(F)F)cc1 | . | . | 52* | -6 | 2
CCCCCCN1C[C@@H](O)[C@H](n2cc(C3CC3)nn2)C[C@@H]1c1ccc(OC)cc1 | -3 | 2 | . | -3 | -3
CCCn1nc(Oc2nc(N(C)C)nc(N(C)C)n2)ccc1=O | -1 | 19* | . | . | .
CC1=NCCN1S(=O)(=O)c1c(C(C)C)cc(C(C)C)cc1C(C)C | 8 | 27* | 3 | . | 1
Cc1ccc2c(c1)S/C(=C/c1ccc[n+](C)c1)N2CCO | 52* | -2 | 4 | 5 | .
Cc1ccc(/C=N\Nc2nc3ccc(Cl)cc3[nH]2)o1 | 5 | -2 | . | . | 4
C[C@@H]1CN([C@H](C)CO)S(=O)(=O)c2ccc(C#Cc3cccc(F)c3)cc2O[C@@H]1CN(C)S(=O)(=O)c1ccccc1F | 1 | 18* | -1 | -4 | -1
CC(Sc1nc2cc(Cl)ccc2s1)C(=O)Nc1cccc(S(=O)(=O)N2CCOCC2)c1 (stereo unspecified) | 3 | -2 | . | 33* | .
CCc1ccc(C(CC(=O)c2ccc(Cl)cc2)C(=O)O)cc1 (stereo unspecified) | . | . | . | . | -1
Cc1c(C)n(C)c2ccc(C(=O)NCCN3CCOCC3)cc12 | -2 | 34* | 0 | 8 | -2
COc1ccc(C)cc1N(CC(=O)Nc1ccc(S(=O)(=O)N2CCOCC2)cc1)S(C)(=O)=O | -6 | -2 | 0 | 24* | 1
O=S(=O)(Nc1cccc(-c2cn3c(n2)SCC3)c1)c1ccccc1 | 46* | -1 | . | 3 | -1
Cc1cc(=O)[nH]c(N/N=C/C2=C(N3CCOCC3)C(=C\c3ccc(Cl)cc3)/CC2)n1 | 0 | -1 | 0 | 4 | .
CO[C@@H]1CN(C)C(=O)c2ccc(NC(=O)Nc3ccccc3)cc2OC[C@H](C)N(C(C)=O)C[C@@H]1C | 0 | 4 | 0 | -2 | -3
COc1ccc(CN2CCC[C@]3(N[C@H](c4ccc(C)cc4)[C@@H]4C(=O)N(Cc5ccccc5)C(=O)[C@@H]43)C2=O)cc1 | -1 | 0 | . | 25* | 3
Cc1cccc(OCC(=O)Nc2ccc(N3CCN(C(=O)c4ccccc4)CC3)cc2)c1C | -1 | -3 | 0 | 43* | 4
CO[C@@H]1CC[C@@H]2CCOc3c(C#N)cccc3C(=O)N(C)C[C@@H](OC)[C@@H](C)C(=O)N(C)C[C@@H]1O2 | -5 | 35* | 0 | -2 | 1
O=C(CN(Cc1ccc(F)cc1)S(=O)(=O)c1ccccc1)N1CCCCC1 | . | . | . | . | -1
C[C@H](CO)N1C[C@H](C)[C@@H](CN(C)C(=O)C2CCC2)Oc2ncc(C#Cc3cccc(F)c3)cc2C1=O | 2 | 2 | 1 | 3 | -6
COc1ccc(CNC(=O)C[C@H]2C(=O)N(Cc3ccc(OC)cc3)C[C@@H]2Cc2ccccc2)cc1 | -2 | . | . | -1 | -2
CCN1C[C@@H]2[C@@H]3C(=O)N(C)C(=O)[C@@H]3[C@](CC)(C(=O)OC)N2C1=NC | 6 | -2 | 4 | 2 | -6
Cc1ccc(OC(=O)N(C)C[C@H]2OCc3ccccc3-c3ccccc3C(=O)N([C@@H](C)CO)C[C@@H]2C)cc1 | . | . | 0 | . | -1
